Experiment [1] concerns the target T1, Heat shock factor protein 1 (Homo sapiens) (UniProt Q00613).
T1 sequence (whole entry): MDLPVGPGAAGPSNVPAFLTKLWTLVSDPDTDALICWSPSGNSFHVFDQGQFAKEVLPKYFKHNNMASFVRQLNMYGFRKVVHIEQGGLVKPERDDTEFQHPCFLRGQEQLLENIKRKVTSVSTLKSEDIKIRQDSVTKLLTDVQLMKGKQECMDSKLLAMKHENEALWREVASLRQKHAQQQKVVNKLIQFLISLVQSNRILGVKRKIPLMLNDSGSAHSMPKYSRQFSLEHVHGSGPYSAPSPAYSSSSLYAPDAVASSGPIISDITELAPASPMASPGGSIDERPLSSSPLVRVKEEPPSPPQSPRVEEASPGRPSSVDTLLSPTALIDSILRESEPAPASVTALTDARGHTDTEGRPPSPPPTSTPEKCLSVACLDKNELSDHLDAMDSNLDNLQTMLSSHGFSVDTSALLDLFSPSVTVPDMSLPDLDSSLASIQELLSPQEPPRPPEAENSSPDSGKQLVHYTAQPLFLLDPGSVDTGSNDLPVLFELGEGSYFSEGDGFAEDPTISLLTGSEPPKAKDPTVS
Kind of experiment: Inhibition of recombinant human HSF1 expressed in Escherichia coli BL21 (DE3) assessed as reduction in HSF1 trimer-5-fluorescein labeled HSE interaction at 400 uM preincubated for 1 hr followed by DNA tracer addition and measured after 15 mins by competitive fluorescence polarization assay. In outline:
(§1)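 His-HSF1 trimer, expressed in BL21 E. coli and isolated by SEC, was shaken with peptide in DMSO for 1 h at room temperature. 5-fluorescein HSE tracer was then added to give final 250 nM trimer, 15 nM tracer and 5% DMSO, followed by 15 min shaking. FP read at 485/530 nm. Single-point final peptide level 400 μM, scored as % inhibition relative to DMSO and tracer-only signals. Dose-response used serial dilutions from 800 μM, with nonlinear-regression IC₅₀ fitting. Duplicates.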
(Fluorescence polarisation rises when a labelled molecule tumbles more slowly, as on binding a larger partner.)

The target of experiment [2] is T1, Heat shock factor protein 1 (Homo sapiens). In words: (§2) Inhibition of recombinant human HSF1 expressed in Escherichia coli BL21 (DE3) assessed as reduction in HSF1 trimer-5-fluorescein labeled HSE interaction preincubated for 1 hr followed by DNA tracer addition and measured after 15 mins by competitive fluorescence polarization assay. In outline:
as §1

For experiment [3], the target named is T2, Heat shock factor protein 1 (Homo sapiens, UniProt Q00613).
T2 sequence (Q00613 whole entry): T1 sequence (whole entry)
Described as §2. In outline:
as §1

In experiment [4] the target is T1, Heat shock factor protein 1 (Homo sapiens). Kind of experiment: (§3) Inhibition of recombinant human HSF1 expressed in Escherichia coli BL21 (DE3) assessed as reduction in HSF1 trimer-5-fluorescein labeled HSE interaction preincubated of protein with DNA tracer up to 24 hrs followed by compound addition and measured after 15 mins by fluorescence polarization assay. The conditions noted are these: in the assay text read “measured after 1 hr” for “measured after 15 mins”. A digest of the protocol:
(§4)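 Peptide added to a pre-formed complex of HSF1 trimer (250 nM) and 5-fluorescein HSE tracer (15 nM), then co-incubated a further 1 h before FP reading at 485/530 nm. Buffer was 25 mM HEPES, 75 mM NaCl, pH 7.5, 10 mM MgCl₂, 0.01% Triton-X. IC₅₀ from nonlinear regression; duplicate experiments.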

Experiment [5] has as its target T2, Heat shock factor protein 1. Described as §3. The following applies: in the assay text read “measured after 1 hr” for “measured after 15 mins”. A digest of the protocol: as §4
Experiment [6] deals with T1, Heat shock factor protein 1 (Homo sapiens). In words: Disruption of full length human HSF1 trimer structure at 20 uM after 30 mins by size-exclusion chromatographic method. In outline: (§5)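 SEC-purified full-length human HSF1 trimer (2 μM) incubated with 20 μM peptide (10-fold molar excess) or DMSO (2% v/v) at 4 °C for 30 min. Samples then run on Sephacryl S-400 SEC, and collected fractions analysed by immunoblot to follow oligomeric state.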

The target is the same in experiment [7]. Kind of experiment: Disruption of full length human HSF1 trimer structure at 20 uM after 30 mins by SDS-PAGE analysis.
Experiment [8] shares this target. Kind of experiment: Disruption of full length human HSF1 trimer structure at 20 uM after 30 mins by Western blot analysis. A digest of the protocol: as §5
For experiment [9], the system named is DNA. In words: Binding affinity to 5-fluorescein labeled HSE DNA (unknown origin) after 15 mins to 24 hrs by fluorescence polarization method. The experiment is classed as nucleic-acid assay. In outline: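 Tracer-binding control: peptides serially diluted from 400 μM, incubated with 15 nM 5-fluorescein HSE tracer alone (no protein) for 15 min, 1 h, 3 h and 24 h. Read by FP at excitation 485 nm and emission 530 nm, with 15-min mP values plotted. Buffer was 25 mM HEPES, 75 mM NaCl, pH 7.5, 10 mM MgCl₂, 0.01% Triton-X. Triplicates.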

Active and inactive are the calls of the source. The calls are words filed in the database; no cut-off is given here.

The inhibition is the percentage by which the read-out fell short of the control. Turning to Ac-LAMKHENEAL-NH2, the inhibition in experiment [1] was determined as 8.2%. A word on the IC50: it is the concentration needed to halve the response being measured. For the substance Ac-DKNELSDHLDAMDSNL-NH2, the figures for the inhibition in [1], in [2] and in [4] were 91%, “Dose-dependent effect” and “Dose-dependent effect”, respectively. In addition, the half-inhibitory concentration (IC50) in [3] was found to be 13 µM; in [5], 14 µM. Further, the result in experiment [6], in [7] and in [8] was inactive. Consider Ac-DAMDSNL-NH2, for which the inhibition in [1] came out at 21%. As to Ac-LAMKHENEALWREVASLRQKHAQQQKVVNKL-NH2, the outcome in experiment [9] was Active. Consider Ac-HLDAMDSNLDNLQTMLSSHGFSVDTSALLD-NH2, for which the inhibition in experiment [1] was 64%; in [2] it was “Dose-dependent effect”. Besides, the half-inhibitory concentration (IC50) in experiment [3] was 150 µM. Consider Ac-RQKHAQQQKVVNKL-NH2, for which the inhibition in experiment [1] amounted to 22%.

Ac-WREVASL-NH2: the inhibition in experiment [1] was 27%.

Regarding Ac-DVQLMKGKQECMDSKLLAMKHENEALWREV-NH2, in experiment [1], the inhibition turned out to be 8.1%. The same measure, in the same setting: in the case of Ac-DKNELSDHL-NH2 it was 0.4%; in that of Ac-IKIRQDSVTKLLTDVQLMKGKQECMDSK-NH2, > 100%.

These data come from ChEMBL document CHEMBL4270511, “Rational design and screening of peptide-based inhibitors of heat shock factor 1 (HSF1)” (Bioorg Med Chem, 2018).
